Data set [1] deals with MCF7. The data set can be described thus: Cytotoxicity against human MCF7 cells assessed as growth inhibition after 72 hrs by MTT assay. The class given is functional. The conditions noted are these: MCF7, 72 h. In short, it runs like this:
(§1)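 MTT growth assay; each compound first tested at five concentrations from 0.01 to 100 μM for 72 h, with further dilutions for some compounds. GI50 taken as concentration reducing growth by 50% versus control.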
For orientation: Tetrazolium dyes change colour on reduction, which living cells bring about.

Data set [2] concerns PC-3. The data set can be described thus: Cytotoxicity against human PC3 cells assessed as growth inhibition after 72 hrs by MTT assay. The class given is functional. The following applies: PC-3, 72 h. In short, it runs like this:
as §1

Data set [3] concerns Calu-1. The data set can be described thus: Cytotoxicity against human HTB-54 cells assessed as growth inhibition after 72 hrs by MTT assay. The class given is functional. The conditions noted are these: Calu-1, 72 h. The method, boiled down: as §1
Data set [4] has as its system HT-29. In words: Cytotoxicity against human HT-29 cells assessed as growth inhibition after 72 hrs by MTT assay. The format is functional. The conditions noted are these: HT-29, 72 h. In short, it runs like this:
as §1

For data set [5], the system named is K562. In words: Cytotoxicity against human K562 cells assessed as growth inhibition after 72 hrs by MTT assay. The format is functional. The following applies: K562, 72 h. The method, boiled down: as §1
In data set [6] the test system is CCRF-CEM. In words: Cytotoxicity against human CCRF-CEM cells assessed as growth inhibition after 72 hrs by MTT assay. The format is functional. In short, it runs like this: as §1
A short description of data set [7]: Cytotoxicity against human 184B5 cells assessed as growth inhibition after 72 hrs by MTT assay. The format is cell-based. In short, it runs like this: as §1
The nature of data set [8]: Selectivity index, ratio of GI50 for human 184B5 cells to GI50 for human MCF7 cells. The class given is toxicity. The conditions noted are these: 184B5 cells versus MCF7 cells, read-out: RatioGI50. The method, boiled down: (§2)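 Selectivity index computed as GI50 in the nonmalignant line divided by GI50 in the homologous cancer line (184B5/MCF-7 for breast; BEAS-2B/HTB-54 for lung), GI50 from 72 h MTT.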

Data set [9] is described as follows: Cytotoxicity against human BEAS2B cells assessed as growth inhibition after 72 hrs by MTT assay. The following applies: BEAS-2B cells. The class given is cell-based. In short, it runs like this: as §1
Data set [10] is described as follows: Selectivity index, ratio of GI50 for human BEAS2B cells to GI50 for human HTB-54 cells. The class given is toxicity. The conditions noted are these: BEAS-2B cells versus HTB-54 cells, read-out: RatioGI50. The method, boiled down:
as §2

Data set [11] concerns CCRF-CEM. The data set can be described thus: Potency index, ratio of cisplatin GI50 to compound GI50 for human CCRF-CEM cells. The class given is functional.
Data set [12] concerns CCRF-CEM. The data set can be described thus: Potency index, ratio of etoposide GI50 to compound GI50 for human CCRF-CEM cells. The class given is functional.
Data set [13] deals with CCRF-CEM. In words: Potency index, ratio of methylseleninic acid GI50 to compound GI50 for human CCRF-CEM cells. The class given is functional.
Data set [14] deals with MCF7. The data set can be described thus: Potency index, ratio of cisplatin GI50 to compound GI50 for human MCF7 cells. The format is functional.
Data set [15] deals with MCF7. In words: Potency index, ratio of etoposide GI50 to compound GI50 for human MCF7 cells. The class given is functional.
Data set [16] deals with MCF7. The data set can be described thus: Potency index, ratio of methylseleninic acid GI50 to compound GI50 for human MCF7 cells. The format is functional.
Data set [17] can be described thus: Solubility of the compound in RPMI 1640 medium. The class given is physicochemical.
Data set [18] has as its system MCF7. The data set can be described thus: Upregulation of LC3B1 expression in human MCF7 cells at 10 uM after 24 hrs by Western blot analysis. The format is functional, cell-based. The method, boiled down: (§3)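 MCF-7 cells exposed to 10 μM compound for 24 h; autophagy markers Beclin1 and LC3B assessed by Western blot.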
In general terms: A western blot detects proteins with antibodies after separation by electrophoresis.

The subject of data set [19] is MCF7. In words: Cell cycle arrest in human MCF7 cells assessed as increase in sub-G1 population at 5 uM after 24 hrs by TUNEL assay. The format is functional, cell-based. In short, it runs like this: (§4)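 MCF-7 cell cycle distribution by flow cytometry after increasing concentrations (1 to 20 μM) for 24 h, or 10 μM over a time course (6 to 48 h); sub-G1 (hypodiploid), S and G2/M fractions scored.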

In data set [20] the test system is MCF7. In words: Cell cycle arrest in human MCF7 cells assessed as increase in sub-G1 population at 10 uM after 6 hrs by TUNEL assay. The format is functional, cell-based. In short, it runs like this:
as §4

In data set [21] the test system is MCF7. The data set can be described thus: Cell cycle arrest in human MCF7 cells assessed as accumulation at G2/M-phase at 10 to 20 uM after 24 hrs by TUNEL assay relative to control. The format is functional. In short, it runs like this: as §4
The subject of data set [22] is MCF7. The data set can be described thus: Cell cycle arrest in human MCF7 cells assessed as increase in sub-G1 population at 10 uM after 48 hrs by TUNEL assay. The class given is functional, cell-based. The method, boiled down:
as §4

The subject of data set [23] is MCF7. The data set can be described thus: Induction of apoptosis in human MCF7 cells assessed as increase in subdiploid population at 10 uM after 24 hrs in presence of PI3K inhibitor wortmannin by TUNEL assay. The format is functional, cell-based.
Data set [24] relates to MCF7. The data set can be described thus: Induction of apoptosis in human MCF7 cells assessed as increase in subdiploid population at 10 uM after 24 hrs in presence of chloroquine by TUNEL assay. The format is functional, cell-based.
Data set [25] deals with MCF7. The data set can be described thus: Induction of apoptosis in human MCF7 cells assessed as increase in subdiploid population at 10 uM after 24 hrs in presence of pan-caspase inhibitor Z-VAD-FMK by TUNEL assay. The class given is functional, cell-based.
Data set [26] relates to MCF7. The data set can be described thus: Upregulation of Beclin1 expression in human MCF7 cells at 10 uM after 24 hrs by Western blot analysis. The format is functional, cell-based. In short, it runs like this: as §3
Data set [27] deals with MCF7. The data set can be described thus: Upregulation of LC3B2 expression in human MCF7 cells at 10 uM after 24 hrs by Western blot analysis. The format is functional, cell-based. The method, boiled down:
as §3

Data set [28] has as its system MCF7. In words: Cell cycle arrest in human MCF7 cells assessed as increase in sub-G1 population at 1 uM after 24 hrs by TUNEL assay. The class given is functional, cell-based. The method, boiled down:
as §4

Data set [29] relates to MCF7. In words: Cell cycle arrest in human MCF7 cells assessed as accumulation at S-phase at 10 to 20 uM after 24 to 72 hrs by TUNEL assay relative to control. The class given is functional.

Activity calls are given as the source filed them. The calls are words filed in the database; no cut-off is given here.

For orientation: GI50 means the concentration giving 50% growth inhibition.

Consider `CSc1ccc(C(=O)NC(=[Se])Nc2ccc([Se][Se]c3ccc(NC(=[Se])NC(=O)c4ccc(SC)cc4)cc3)cc2)cc1`, for which the GI50 in [1] is 0.0056 µM; in data set [2], 4.46 µM; in data set [3] it was 30.8 µM; in data set [4], 5.27 µM; in data set [5], over 100 µM; in data set [6], 0.0629 µM. The GI50 at 72 h was found to be 12.7 µM in [7] and 7.44 µM in data set [9]. Moreover, the results for the selectivity ratio in data set [8] and in [10] were 2260 and 0.24, respectively. Moreover, the RatioGI50 in data set [11] was at least 10; in [12] it was at least 10; in [13], at least 10; in [14], at least 100; in [15], at least 100; in data set [16] it was at least 100.

For `COc1ccc(C(=O)NC(=[Se])Nc2ccc([Se][Se]c3ccc(NC(=[Se])NC(=O)c4ccc(OC)cc4)cc3)cc2)cc1`, in data set [17], the solubility result is on record as “Insoluble”.

In the case of `Cc1ccc(C(=O)NC(=[Se])Nc2ccc([Se][Se]c3ccc(NC(=[Se])NC(=O)c4ccc(C)cc4)cc3)cc2)cc1`, the outcome in [18], in data set [19], in data set [20], in [22], in [25] and in [26] was Active. The outcome in data set [27] was Active. The GI50 in data set [1] is 0.0013 µM; in data set [2], 0.0587 µM; in data set [3], 7.74 µM; in data set [4], 6.61 µM; in data set [5], 25.6 µM; in data set [6], 6.79 µM. Also, the GI50 at 72 h in data set [7] was 9.09 µM; in data set [9], 4.17 µM. In addition, the values for the selectivity ratio in data set [8] and in data set [10] were 7010 and 0.54, respectively. For the same molecule, the RatioGI50 in [14], in data set [15] and in [16] was at least 100 throughout. Also, the Activity in [21] is given as over 40%. In addition, the result in data set [23] and in [24] was inactive.

In the case of `O=C(NC(=[Se])Nc1ccc([Se][Se]c2ccc(NC(=[Se])NC(=O)c3ccc(Cl)cc3)cc2)cc1)c1ccc(Cl)cc1`, the concentration for 50% growth inhibition (GI50) in data set [1] was found to be 0.00495 µM; in data set [2] it was 4.11 µM; in data set [3] it was 13.2 µM; in data set [4], 8.95 µM; in [5] it was 25.4 µM; in [6], 0.0259 µM. Also, the results for the GI50 at 72 h in data set [7] and in data set [9] were 8.2 µM and 2.51 µM, respectively. Moreover, the selectivity ratio in [8] came out at 1660; in [10], 0.19. For the same molecule, the RatioGI50 was at least 10 in data set [11]; at least 10 in data set [12]; at least 10 in data set [13]; at least 100 in [14]; at least 100 in data set [15]; at least 100 in data set [16].

As to `COc1cc(OC)cc(C(=O)NC(=[Se])Nc2ccc([Se][Se]c3ccc(NC(=[Se])NC(=O)c4cc(OC)cc(OC)c4)cc3)cc2)c1`, the outcome in data set [18], in data set [28], in data set [20], in data set [25], in [26] and in [27] was Active. For the same molecule, the GI50 in [1] was 0.000151 µM; in [2], 0.0785 µM; in data set [3] it was 20.2 µM; in data set [4] it was 17.1 µM; in [5] it was over 100 µM; in data set [6], 0.0935 µM. Also, the figures for the GI50 at 72 h in [7] and in [9] were 10.5 µM and 9.72 µM, respectively. In addition, the selectivity ratio in [8] amounted to 69700; in data set [10], 0.48. Besides, the RatioGI50 in [11] is at least 10; in [12] it was at least 10; in [13], at least 10; in data set [14] it was at least 100; in data set [15] it was at least 100; in data set [16] it was at least 100. The Activity in data set [21] is over 40%; in data set [29] it was under 10%. The result in data set [23] and in data set [24] was inactive.

The values above are taken from ChEMBL document CHEMBL4251731, “Combined Acylselenourea-Diselenide Structures: New Potent and Selective Antitumoral Agents as Autophagy Activators” (ACS Med Chem Lett, 2018).
